The values that follow come from publication PMC7686626 (The Journal of International Medical Research, 2020).

For orientation: AUC(0-inf) means total exposure, with the tail of the curve extrapolated. A lower AUC(0-inf) goes with less exposure. For orientation: AUC(0-t) means the area under the concentration-time curve up to a stated or last time point. A lower AUC(0-t) goes with less exposure. One may read the Cmax as the highest concentration seen after dosing. The term Tmax denotes the time at which the peak concentration occurs. By half-life is commonly meant the time in which the quantity being followed falls by half.

The nature of data set [1]: Short-term stability of stock solutions at room temperature. Type of data set: physicochemical. Particulars: stock solution in methanol, room temperature for 6 hours. The procedure, abridged: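 Stock solutions (2.0 mg·mL−1 in methanol) of each analyte and the taxol internal standard were held 6 hours at room temperature and then assayed by the validated HPLC–MS/MS method. A deviation within ±15% was taken as stable.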

The nature of data set [2]: Pharmacokinetics study in rats after oral administration of HQCF extract. It counts as in vivo, rat. The note with it: for AUC(0-inf) / AUC(0-t) / Cmax / Tmax / half-life: male, Sprague-Dawley, rat, plasma, po, 1526.5 mg/kg; for shape of the plasma concentration–time curve: rats, after HQCF extract administration. The procedure, abridged: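 Male Sprague–Dawley rats (200 ± 20 g), acclimatised 7 days, fasted 12 h; n = 6 given extract water solution (0.2 g·mL−1) by gavage. Blood (~250 µL) from ophthalmic vein at 0–24 h; plasma spun at 16,060 × g, 10 min, 4°C. Plasma protein-precipitated with taxol internal standard; C18 gradient HPLC–ESI-MS/MS in SRM mode. Non-compartmental analysis; mean ± SD.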

A short description of data set [3]: Stability of QC samples of the analytes in rat plasma. The note with it: storage conditions of Table 5. Type of data set: in vitro ADME. The method in brief:
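Rat plasma QC samples at low, middle and high levels (n = 6 each) were held 4 h at room temperature, 24 h at 4°C, three freeze/thaw cycles (−80°C to room temperature) or 45 days at −80°C. Samples were protein-precipitated with taxol internal standard and run by HPLC–MS/MS SRM. A deviation within ±15% was taken as stable.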

Molecules are shown by their SMILES.

On to `CC(=O)O[C@H]1C(=O)[C@@]2(C)[C@H]([C@H](OC(=O)c3ccccc3)[C@]3(O)C[C@H](OC(=O)[C@H](O)[C@@H](NC(=O)c4ccccc4)c4ccccc4)C(C)=C1C3(C)C)[C@]1(OC(C)=O)CO[C@@H]1C[C@@H]2O` [IS, Taxol, reference compound], for which the “Stock solution stability, accuracy” value in data set [1] is reported as 102.4%.
On to `COc1ccc(-c2coc3cc(O)ccc3c2=O)cc1O` [CA, calycosin], for which, in data set [2], the AUC(0-inf) was 1830 ± 416 ng·h/mL, the AUC(0-t) worked out at 1680 ± 342 ng·h/mL, the Cmax turned out to be 247 ± 32.3 ng/mL and the Tmax was 1.5 ± 0.4 h. Besides, in data set [2], the half-life was 6.28 ± 2.5 h and the “shape of the plasma concentration–time curve” value was “double-peak absorption phases”. Further, the “Stock solution stability, accuracy” value in data set [1] is 90.2%. For the same compound, the “Degradation in rat plasma under different experimental conditions” value in data set [3] is “no significant degradation”.
`C[C@@]12C[C@@]3(O)O[C@@H](O1)[C@]1(COC(=O)c4ccccc4)[C@H]3C[C@@]12O[C@@H]1O[C@H](CO)[C@@H](O)[C@H](O)[C@H]1O` [PA, paeoniflorin]: in data set [2], the total exposure AUC(0-inf) was 762 ± 281 ng·h/mL, the AUC(0-t) is 410 ± 92.3 ng·h/mL, the Cmax stood at 117 ± 31.5 ng/mL and the Tmax amounted to 1.2 ± 0.6 h. For the same compound, in data set [2], the half-life was 6.94 ± 2.8 h and the “shape of the plasma concentration–time curve” value is recorded as “double-peak absorption phases”. Further, the “Stock solution stability, accuracy” value in data set [1] was 105.4%. The “Degradation in rat plasma under different experimental conditions” value in data set [3] was “no significant degradation”.
